In ChEMBL document CHEMBL2331121, “Design, synthesis, and pharmacological characterization of N- and O-substituted 5,6,7,8-tetrahydro-4H-isoxazolo[4,5-d]azepin-3-ol analogues: novel 5-HT(2A)/5-HT(2C) receptor agonists with pro-cognitive properties” (J Med Chem, 2013):
Active and inactive are the calls of the source. The calls are words filed in the database; no cut-off is given here.

Assays:
[1] = biological target: T1, 5-hydroxytryptamine receptor 2A (Homo sapiens, UniProt P28223); experiment: Agonist activity at human 5HT2A receptor expressed in HEK293 cells assessed as induction of intracellular calcium release at 1 mM measured for 90 secs by fluorescence assay; assay type: functional, cell-based
T1 sequence (P28223 whole entry): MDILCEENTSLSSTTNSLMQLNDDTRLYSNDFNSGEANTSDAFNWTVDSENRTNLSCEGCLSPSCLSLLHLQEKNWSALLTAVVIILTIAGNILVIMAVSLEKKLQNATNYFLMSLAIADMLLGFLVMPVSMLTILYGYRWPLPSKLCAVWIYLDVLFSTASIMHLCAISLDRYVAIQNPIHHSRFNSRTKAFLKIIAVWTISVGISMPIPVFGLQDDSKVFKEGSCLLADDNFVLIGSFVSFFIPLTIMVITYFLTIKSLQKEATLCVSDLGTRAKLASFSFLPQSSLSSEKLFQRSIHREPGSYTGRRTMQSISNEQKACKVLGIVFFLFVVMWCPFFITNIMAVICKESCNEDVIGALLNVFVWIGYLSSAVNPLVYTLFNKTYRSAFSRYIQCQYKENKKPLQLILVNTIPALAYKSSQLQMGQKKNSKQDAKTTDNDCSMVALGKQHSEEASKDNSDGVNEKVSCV
Method in brief: (§1)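 Stable polyclonal h5-HT2A or h5-HT2C HEK293 cells plated on poly-D-lysine wells, loaded next day with Fluo-4/AM for 1 h at 37 °C. Buffer was HBSS with 20 mM HEPES, 1 mM CaCl₂, 1 mM MgCl₂, 2.5 mM probenecid, pH 7.4. Fluorescence read at 485/525 nm before and up to 90 s after agonist addition. Responses normalised to 5-HT on the same plate. Duplicate, 4−10 experiments.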

[2] = biological target: T2, 5-hydroxytryptamine receptor 2C (Homo sapiens) (UniProt P28335); experiment: Agonist activity at human 5HT2C receptor expressed in HEK293 cells assessed as induction of intracellular calcium release at 1 mM measured for 90 secs by fluorescence assay; assay type: functional, cell-based; method in brief: as §1
T2 sequence (whole entry): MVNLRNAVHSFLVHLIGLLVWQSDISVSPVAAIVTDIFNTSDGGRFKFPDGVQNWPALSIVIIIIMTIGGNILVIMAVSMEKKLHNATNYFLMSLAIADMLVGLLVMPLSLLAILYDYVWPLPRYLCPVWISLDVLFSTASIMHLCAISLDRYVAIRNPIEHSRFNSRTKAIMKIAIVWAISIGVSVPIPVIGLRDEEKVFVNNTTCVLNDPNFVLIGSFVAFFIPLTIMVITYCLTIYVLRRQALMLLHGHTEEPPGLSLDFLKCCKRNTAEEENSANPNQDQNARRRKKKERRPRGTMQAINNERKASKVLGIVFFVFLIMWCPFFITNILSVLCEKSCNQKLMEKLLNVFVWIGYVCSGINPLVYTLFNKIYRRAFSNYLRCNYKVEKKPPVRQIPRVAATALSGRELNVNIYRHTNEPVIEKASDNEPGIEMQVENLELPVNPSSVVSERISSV

[3] = biological target: T1, 5-hydroxytryptamine receptor 2A; experiment: Antagonist activity at human 5HT2A receptor expressed in HEK293 cells assessed as inhibition of 5HT-induced intracellular calcium release at 1 mM measured for 90 secs by fluorescence assay; assay type: functional, cell-based
Method in brief: (§2)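 Fluo-4/Ca²⁺ read-out in stable h5-HT2A or h5-HT2C HEK293 cells (HBSS/HEPES/probenecid buffer, pH 7.4). Antagonist was added after the dye-loading wash, then cells were challenged with an EC₇₅−EC₈₅ concentration of 5-HT. Emission at 525 nm was monitored up to 90 s after agonist addition. Duplicate, repeated in independent experiments.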

[4] = biological target: T3, 5-hydroxytryptamine receptor 2C (Homo sapiens, UniProt P28335); experiment: Agonist activity at human 5HT2C receptor expressed in HEK293 cells assessed as induction of intracellular calcium release measured for 90 secs by fluorescence assay; assay type: functional, cell-based
T3 sequence (P28335 whole entry): T2 sequence (whole entry)

[5] = biological target: T1, 5-hydroxytryptamine receptor 2A; experiment: Agonist activity at human 5HT2A receptor expressed in HEK293 cells assessed as induction of intracellular calcium release measured for 90 secs by fluorescence assay; assay type: functional, cell-based
[6] = biological target: T2, 5-hydroxytryptamine receptor 2C (Homo sapiens); experiment: Antagonist activity at human 5HT2C receptor expressed in HEK293 cells assessed as inhibition of 5HT-induced intracellular calcium release at 1 mM measured for 90 secs by fluorescence assay; assay type: functional, cell-based; method in brief: as §2
[7] = biological target: T4, 5-hydroxytryptamine receptor 2C (Rattus norvegicus) (UniProt P08909); experiment: Displacement of [125I]-N-(p-I-Bn)-THAZ from 5HT2C receptor in rat hippocampal membrane after 1 hr by scintillation counting analysis; assay type: cell membranes; settings: Hippocampus
T4 sequence (whole entry): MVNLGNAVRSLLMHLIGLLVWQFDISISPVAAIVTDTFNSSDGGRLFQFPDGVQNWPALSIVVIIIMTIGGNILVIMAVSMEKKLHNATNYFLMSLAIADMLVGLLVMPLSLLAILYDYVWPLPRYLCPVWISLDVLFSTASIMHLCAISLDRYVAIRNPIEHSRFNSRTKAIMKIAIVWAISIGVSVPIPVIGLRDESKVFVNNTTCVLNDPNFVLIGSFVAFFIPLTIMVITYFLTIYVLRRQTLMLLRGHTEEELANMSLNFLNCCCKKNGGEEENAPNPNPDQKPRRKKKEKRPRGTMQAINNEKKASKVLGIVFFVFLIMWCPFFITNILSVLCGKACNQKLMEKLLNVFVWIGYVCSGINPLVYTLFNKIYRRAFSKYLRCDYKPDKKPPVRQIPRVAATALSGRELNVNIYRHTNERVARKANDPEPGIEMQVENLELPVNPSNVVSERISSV

[8] = biological target: T4, 5-hydroxytryptamine receptor 2C (Rattus norvegicus); experiment: Displacement of [125I]-N-(p-I-Bn)-THAZ from 5HT2C in rat cerebral cortex membrane up to 50 uM after 1 hr by scintillation counting analysis; assay type: cell membranes
[9] = biological target: T4, 5-hydroxytryptamine receptor 2C (Rattus norvegicus); experiment: Displacement of [125I]-N-(p-I-Bn)-THAZ from 5HT2C receptor in rat midbrain membrane after 1 hr by scintillation counting analysis; assay type: cell membranes
[10] = biological target: T4, 5-hydroxytryptamine receptor 2C (Rattus norvegicus); experiment: Displacement of [125I]-N-(p-I-Bn)-THAZ from 5HT2C receptor in rat cerebellum membrane after 1 hr by scintillation counting analysis; assay type: cell membranes
[11] = biological target: T1, 5-hydroxytryptamine receptor 2A; experiment: Agonist activity at human 5HT2A receptor expressed in HEK293 cells assessed as accumulation of IP1 incubated for 1 hr at 37 degC followed by 15 mins at RT by TR-FRET assay relative to 5HT; assay type: functional, cell-based
Method in brief: (§3)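 Polyclonal HEK293 lines stably expressing human 5-HT2A (variant 1) or 5-HT2C (INI isoform), detached and suspended at 1 × 10⁷ cells/mL in HBSS with 20 mM HEPES, 1 mM CaCl₂, 1 mM MgCl₂, pH 7.4. Ligands in buffer with 40 mM LiCl. Incubated 1 h at 37 °C, then 15 min RT. IP1 read by HTRF 665/615 ratio. Triplicate, at least four times.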

[12] = biological target: T2, 5-hydroxytryptamine receptor 2C (Homo sapiens); experiment: Agonist activity at human 5HT2C receptor expressed in HEK293 cells assessed as accumulation of IP1 incubated for 1 hr at 37 degC followed by 15 mins at RT by TR-FRET assay relative to 5HT; assay type: functional, cell-based; method in brief: as §3
[13] = biological target: T2, 5-hydroxytryptamine receptor 2C (Homo sapiens); experiment: Agonist activity at human 5HT2C receptor expressed in HEK293 cells assessed as induction of intracellular calcium release by fluorescence assay relative to 5HT; assay type: functional, cell-based
Method in brief: (§4)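 Stable polyclonal 5-HT2A or 5-HT2C HEK293 cells seeded on poly-D-lysine plates (6 × 10⁴ cells/well). Next day loaded with Fluo-4/AM for 1 h at 37 °C in HBSS/20 mM HEPES/1 mM CaCl₂/1 mM MgCl₂/2.5 mM probenecid, pH 7.4. Fluorescence (485 ex/525 em) recorded before and up to 90 s after agonist. Response relative to 5-HT on the same plate. Duplicate, at least three times.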

[14] = biological target: T3, 5-hydroxytryptamine receptor 2C; experiment: Agonist activity at human 5HT2C receptor expressed in HEK293 cells assessed as accumulation of IP1 incubated for 1 hr at 37 degC followed by 15 mins at RT by TR-FRET assay; assay type: functional, cell-based
[15] = biological target: T1, 5-hydroxytryptamine receptor 2A; experiment: Agonist activity at human 5HT2A receptor expressed in HEK293 cells assessed as induction of intracellular calcium release by fluorescence assay relative to 5HT; assay type: functional, cell-based; method in brief: as §4
[16] = biological target: T1, 5-hydroxytryptamine receptor 2A; experiment: Agonist activity at human 5HT2A receptor expressed in HEK293 cells assessed as accumulation of IP1 incubated for 1 hr at 37 degC followed by 15 mins at RT by TR-FRET assay; assay type: functional, cell-based
[17] = biological target: T4, 5-hydroxytryptamine receptor 2C (Rattus norvegicus); experiment: Displacement of [125I]-N-(p-I-Bn)-THAZ from 5HT2C in rat cerebral cortex membrane at 300 uM after 1 hr by scintillation counting analysis; assay type: cell membranes
[18] = biological target: T3, 5-hydroxytryptamine receptor 2C; experiment: Displacement of [3H]mesulergine from human 5HT2C receptor expressed in tsA201 cell membranes after 1 hr by scintillation counting analysis
[19] = biological target: T1, 5-hydroxytryptamine receptor 2A; experiment: biochemical; assay type: cell-based, tsA201; settings: read-out: Ki

SMILES	Activity [1]	Activity [2]	Activity [3]	EC50 ([4]; hek293, read-out: EC50) [µM]	EC50 ([4]; read-out: pEC50 (converted)) [µM]	EC50 ([5]; hek293, read-out: EC50) [µM]	EC50 ([5]; read-out: pEC50 (converted)) [µM]	Activity [6]	other results
CCn1oc2c(c1=O)CNCC2	inactive	inactive	inactive	> 1000	> 1000	> 1000	> 1000	inactive	–
NCCc1c[nH]c2ccc(O)cc12	–	–	–	–	–	–	–	–	Activity [7]: inactive; Activity [8]: inactive; Activity [9]: inactive; Activity [10]: inactive
O=c1c2c(on1Cc1ccccc1)CCNC2	inactive	inactive	inactive	> 1000	> 1000	> 1000	> 1000	inactive	–
Cn1c2c(c3ccccc31)CCNCC2 [PNU-22394]	–	–	–	–	–	–	–	–	Emax [11]: 98%; Emax [12]: 97%; Emax [13]: 101%; EC50 ([4]; read-out: EC50): 0.0077 µM; EC50 [14]: 0.12 µM; EC50 ([5]; read-out: EC50): 0.023 µM; Emax [15]: 102%; EC50 [16]: 0.21 µM
Cc1cc2c(cc1Cl)N(C(=O)Nc1ccc(Oc3cccnc3C)nc1)CC2	–	–	–	–	–	–	–	–	Activity [8]: inactive
O=C1Nc2cc(Cl)c(Cl)cc2N2CCNCC12 (stereo not given)	–	–	–	–	–	–	–	–	Emax [13]: 95%; EC50 ([4]; read-out: EC50): 0.0073 µM; EC50 ([5]; read-out: EC50): 0.012 µM; Emax [15]: 110%
NCCc1ccc(O)c(O)c1	–	–	–	–	–	–	–	–	Activity [17]: inactive
O=c1c2c(on1Cc1cccc(I)c1)CCNCC2	–	–	–	–	–	–	–	–	Ki [18]: 4.8 µM
Clc1cncc(N2CCNCC2)n1 [MK-212]	–	–	–	–	–	–	–	–	Ki [19]: 21 µM; Emax [11]: 101%; Emax [12]: 93%; Ki [18]: 3.4 µM; Emax [13]: 93%; EC50 ([4]; read-out: EC50): 0.028 µM; EC50 [14]: 0.16 µM; EC50 ([5]; read-out: EC50): 0.42 µM; Emax [15]: 97%; EC50 [16]: 1.2 µM
CCn1oc2c(c1=O)CCNC2	inactive	inactive	inactive	> 1000	> 1000	> 1000	> 1000	inactive	–
CCOc1noc2c1CCNC2	inactive	inactive	inactive	> 1000	> 1000	> 1000	> 1000	inactive	–
O=c1c2c(on1Cc1ccccc1)CCCNC2	inactive	inactive	inactive	> 1000	> 1000	> 1000	> 1000	inactive	–
CC(=O)OCC[N+](C)(C)C	–	–	–	–	–	–	–	–	Activity [17]: inactive
